Assay results reported in PMC9701462 (Hepatology Communications, 2022).

Columns and labels:
Type in all cases: in vivo, human
[1] = Whole-blood pharmacokinetics; conditions: subjects with F2/F3 NASH, derived from CL/F and Vc/F estimates
Method in brief: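 Whole-blood samples were taken on Day 1 and Day 28 of once-daily oral dosing and assayed for parent drug and primary metabolites. Population PK used nonlinear mixed-effects modeling with first-order conditional estimation with interaction. Model choice used −2LL, AIC/BIC, %RSE and residual/VPC diagnostics; predictions ran to 816 h. CIs came from jackknife bootstrap (500 runs). Half-life was derived from CL/F and Vc/F estimates.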

[2] = system: subjects with presumed F2/F3 NASH; test: Phase 2a safety and tolerability; conditions: 28 days
Method in brief: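 Single-blind (subjects only), 2:1 randomized, placebo-controlled, at 10 US sites. Dosing was oral, once daily in the morning, fasted, for 28 days, as 75-mg soft-gelatin capsules. AEs, SAEs, labs (chemistry, hematology, coagulation, urinalysis), ECG, vitals and physical exams were recorded at screening, at Day 1 pre-dose baseline, then weekly for 4 weeks. Results are given as counts and percentages of the safety set per group.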

[3] = system: subjects with presumed F2/F3 NASH; test: Collagen biomarkers; conditions: for Pro-C3, Mean: plasma
Method in brief: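 Adults with presumed F2/F3 NASH were randomized 2:1 to oral active or matching placebo, given as 75-mg soft-gelatin capsules once daily in the morning, fasted, for 28 days. Collagen turnover markers were sampled at baseline (Day 1, pre-dose), after 28 days of dosing, and at end of study after a 14-day observation period. Values are summarized as mean, SD, median and range.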

[4] = system: subjects with presumed F2/F3 NASH; test: Serum liver enzymes ALT and AST, Phase 2a exploratory efficacy; conditions: for ALT, Mean: serum
Method in brief: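 Serum ALT and AST are exploratory efficacy endpoints, taken as absolute and percent change from baseline. Sampling was at Day 1 before dosing, during 28 days of once-daily fasted oral dosing, and after a 14-day off-drug observation period. Analysis used repeated-measures ANOVA/ANCOVA with Bonferroni correction, or Friedman/Savage nonparametric ANOVA when data were non-normal or sparse.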

[5] = 75 mg QD oral x 28 days, Day 1 (baseline, before dosing), N = 14
[6] = 75 mg QD oral x 28 days, Day 1 (baseline, before dosing), N = 15
[7] = 75 mg QD oral x 28 days, Day 14, N = 14
[8] = 75 mg QD oral x 28 days, Day 14, N = 15
[9] = 75 mg QD oral x 28 days, Day 28, N = 14
[10] = 75 mg QD oral x 28 days, Day 28, N = 15
[11] = 75 mg QD oral x 28 days, Day 42 (after 14-day observation period), N = 14
[12] = 75 mg QD oral x 28 days, Day 42 (after 14-day observation period), N = 15
[13] = 225 mg QD oral x 28 days, Day 1 (baseline, before dosing), N = 15
[14] = 225 mg QD oral x 28 days, Day 1 (baseline, before dosing), N = 16
[15] = 225 mg QD oral x 28 days, Day 14, N = 15
[16] = 225 mg QD oral x 28 days, Day 14, N = 16
[17] = 225 mg QD oral x 28 days, Day 28, N = 15
[18] = 225 mg QD oral x 28 days, Day 28, N = 16
[19] = 225 mg QD oral x 28 days, Day 42 (after 14-day observation period), N = 16

Rencofilstat [RCF]
effective half-life of elimination (T1/2) [1]: 33.7 ± 11.1 h
Subjects with any TEAE ([2]; 75 mg QD oral, N = 15): 5 (33.3%) n (%)
TEAE: Back pain ([2]; 75 mg QD oral, N = 15): 0 (0%) n (%)
TEAE: Constipation ([2]; 75 mg QD oral, N = 15): 1 (6.7%) n (%)
TEAE: Diarrhea ([2]; 75 mg QD oral, N = 15): 0 (0%) n (%)
TEAE: Dizziness ([2]; 75 mg QD oral, N = 15): 0 (0%) n (%)
TEAE: Gastrointestinal disorders ([2]; 75 mg QD oral, N = 15): 1 (6.7%) n (%)
TEAE: Headache ([2]; 75 mg QD oral, N = 15): 0 (0%) n (%)
TEAE: Musculoskeletal disorders ([2]; 75 mg QD oral, N = 15): 2 (13.3%) n (%)
TEAE: Nervous system disorders ([2]; 75 mg QD oral, N = 15): 1 (6.7%) n (%)
deaths or treatment-emergent SAEs (TESAEs) ([2]; 75 mg and 225 mg QD oral): No deaths or TESAEs
safety signals ([2]; 75 mg and 225 mg QD oral): No safety signals were identified
Subjects with any TEAE ([2]; 225 mg QD oral, N = 17): 10 (58.8%) n (%)
TEAE: Back pain ([2]; 225 mg QD oral, N = 17): 1 (5.9%) n (%)
TEAE: Constipation ([2]; 225 mg QD oral, N = 17): 2 (11.8%) n (%)
TEAE: Diarrhea ([2]; 225 mg QD oral, N = 17): 2 (11.8%) n (%)
TEAE: Dizziness ([2]; 225 mg QD oral, N = 17): 1 (5.9%) n (%)
TEAE: Gastrointestinal disorders ([2]; 225 mg QD oral, N = 17): 5 (29.4%) n (%)
TEAE: Headache ([2]; 225 mg QD oral, N = 17): 1 (5.9%) n (%)
TEAE: Musculoskeletal disorders ([2]; 225 mg QD oral, N = 17): 2 (11.8%) n (%)
TEAE: Nervous system disorders ([2]; 225 mg QD oral, N = 17): 2 (11.8%) n (%)
C1M, Mean [3, 5]: 90185.71 pg/mL
C6M, Mean [3, 5]: 25142.86 pg/mL
PRO-C8, Mean [3, 6]: 4985.33 pg/mL
Pro-C3, Mean [3, 5]: 23792.86 pg/mL
C1M, Mean [3, 7]: 80125.00 pg/mL
C6M, Mean [3, 7]: 25825.00 pg/mL
PRO-C8, Mean [3, 8]: 4693.33 pg/mL
Pro-C3, Mean [3, 7]: 22916.67 pg/mL
C1M, Mean [3, 9]: 70490.91 pg/mL
C6M, Mean [3, 9]: 23354.55 pg/mL
PRO-C8, Mean [3, 10]: 4683.33 pg/mL
Pro-C3, Mean [3, 9]: 22933.33 pg/mL
C1M, Mean [3, 11]: 65309.09 pg/mL
C6M, Mean [3, 11]: 23783.33 pg/mL
PRO-C8, Mean [3, 12]: 4923.33 pg/mL
PRO-C8, Mean [3, 13]: 4693.33 pg/mL
C1M, Mean [3, 14]: 70262.50 pg/mL
C6M, Mean [3, 14]: 31406.25 pg/mL
Pro-C3, Mean [3, 13]: 24413.33 pg/mL
PRO-C8, Mean [3, 15]: 4138.13 pg/mL
C1M, Mean [3, 16]: 55843.75 pg/mL
C6M, Mean [3, 16]: 29168.75 pg/mL
Pro-C3, Mean [3, 15]: 22418.75 pg/mL
PRO-C8, Mean [3, 17]: 4416.88 pg/mL
C1M, Mean [3, 18]: 62100.00 pg/mL
C6M, Mean [3, 18]: 31362.5 pg/mL
Pro-C3, Mean [3, 17]: 24043.75 pg/mL
PRO-C8, Mean ([3]; 225 mg QD oral x 28 days, Day 42 (after 14-day observation period), N = 15): 4712.94 pg/mL
C1M, Mean [3, 19]: 69850.00 pg/mL
C6M, Mean [3, 19]: 33168.75 pg/mL
AST, Mean [4, 6]: 49.47 IU/L
ALT, Mean [4, 6]: 60.53 IU/L
AST, Mean [4, 8]: 39.42 IU/L
ALT, Mean [4, 8]: 47.00 IU/L
AST, Mean [4, 10]: 35.08 IU/L
ALT, Mean [4, 10]: 42.50 IU/L
AST, Mean [4, 12]: 41.45 IU/L
ALT, Mean [4, 12]: 50.00 IU/L
AST, Mean [4, 14]: 31.94 IU/L
ALT, Mean [4, 14]: 36.06 IU/L
AST, Mean [4, 16]: 32.82 IU/L
ALT, Mean [4, 16]: 31.59 IU/L
AST, Mean [4, 18]: 32.38 IU/L
ALT, Mean [4, 18]: 30.56 IU/L
AST, Mean [4, 19]: 31.38 IU/L
